Only some compounds are listed: those with a hit (about 5.9% of all), similar ones and a draw of the others.
HUVEC prolif 384 – blocks proliferation of human endothelial cells | viability, % at 10 µM (by protocol) | 86,000 compounds, 1.1% hits | HUVEC proliferation, CellTiter-Glo luminescence, 72 h; active compounds read low;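 active = viability at or below 30%; inactive = viability above 30%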;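 also: 100% = median luminescence of DMSO-only cell control wells on each plate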
Jurkat viability – reduces viability or proliferation of Jurkat cells | 56,000 compounds, 1.2% hits | Jurkat E6.1 viability, ATP luminescence, 48 h | inhibition, % at 4 µM | AID 463;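 active = inhibition above the mean inhibition of all tested compounds plus 3 SD, cut at about 28% in these data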
MT1-MMP txn act – activates MT1-MMP transcription | HT1080 MT1-MMP promoter luciferase reporter, luminescence, overnight; active compounds read high | activation factor at 10 µM | 86,000 compounds, 0.16% hits;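 active = activation factor of at least 2 for MT1-MMP transcription at 10 µM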
H69AR inhibit – growth inhibitors of human H69AR lung tumor cells | viability, % at 10 µM | 85,000 compounds, 6% hits | AID 598 | H69AR lung tumor viability, ATP luminescence, 72 h; active compounds read low;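 active = viability at or below 40%; inactive = viability above 40%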;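 also: multidrug resistant small cell line overexpressing MRP-1 efflux transporter; 100% = mean luminescence of untreated control wells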
Fibroblast inh – blocks proliferation of human lung fibroblasts. LL 47 human lung fibroblast viability, ATP luminescence; active compounds read low. viability, % at 10 µM. 85,000 compounds, 1.1% hits;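 active = viability at or below 50% in the single dose screen; inactive = viability above 50%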;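 also: compound exposure lasted 72 h before the ATP readout; 100% = median luminescence of untreated cell-only wells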
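Benchmarks: Cell-only wells, no compound | Test system: LL 47 human lung fibroblasts, passage 12 or lower | Input: 1,150 cells/well | Measured by: CellTiter-Glo luminescence measuring cellular ATP | Medium: IMEM, 15% FBS supplement | Schedule: Overnight attachment after seeding, then 72 h compound exposure at 37 °C | Doses: Compound addition at 0.1% DMSO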
Pyk2 oligo antag – Pyk2 (human) oligomerization antagonism | Q293 cells, Pyk2 FERM NanoBiT luminescence; active compounds read low | 99,000 compounds, 0.83% hits | z-score (the deposit names both 25 µM and 10 µM) | AID 1347419;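 active = Z-score of -3 or lower, scaled per plate to the spread of control and sample wells; inactive = z-score above -3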;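 also: negative z-score means lost luminescence so less FERM oligomerization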
Target sequence (Q14289 whole entry, looked up): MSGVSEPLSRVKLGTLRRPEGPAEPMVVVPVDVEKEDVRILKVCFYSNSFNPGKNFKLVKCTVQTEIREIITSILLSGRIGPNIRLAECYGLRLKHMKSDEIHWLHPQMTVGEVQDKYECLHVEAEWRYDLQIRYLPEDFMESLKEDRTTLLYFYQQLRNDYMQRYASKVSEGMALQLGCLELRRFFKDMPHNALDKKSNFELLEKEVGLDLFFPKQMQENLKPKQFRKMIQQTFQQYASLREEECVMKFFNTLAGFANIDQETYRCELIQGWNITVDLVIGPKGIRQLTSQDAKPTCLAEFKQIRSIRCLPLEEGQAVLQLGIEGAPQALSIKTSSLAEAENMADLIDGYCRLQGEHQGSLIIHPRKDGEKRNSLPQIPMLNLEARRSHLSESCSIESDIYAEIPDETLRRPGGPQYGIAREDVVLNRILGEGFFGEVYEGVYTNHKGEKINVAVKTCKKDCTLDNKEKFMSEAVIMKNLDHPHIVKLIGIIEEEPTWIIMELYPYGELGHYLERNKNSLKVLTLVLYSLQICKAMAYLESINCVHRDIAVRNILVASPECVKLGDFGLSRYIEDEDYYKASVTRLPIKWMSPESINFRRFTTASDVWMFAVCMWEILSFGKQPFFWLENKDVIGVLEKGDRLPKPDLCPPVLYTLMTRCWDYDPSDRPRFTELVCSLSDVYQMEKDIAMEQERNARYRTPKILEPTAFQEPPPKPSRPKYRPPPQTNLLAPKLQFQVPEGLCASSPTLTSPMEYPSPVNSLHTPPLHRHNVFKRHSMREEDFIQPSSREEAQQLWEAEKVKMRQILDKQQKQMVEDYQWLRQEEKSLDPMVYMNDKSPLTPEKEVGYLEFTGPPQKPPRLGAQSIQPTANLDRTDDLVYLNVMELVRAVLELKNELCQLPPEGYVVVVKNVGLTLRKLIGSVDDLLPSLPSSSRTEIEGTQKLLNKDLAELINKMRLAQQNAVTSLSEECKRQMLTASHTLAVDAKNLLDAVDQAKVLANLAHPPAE
* marks the source's active call; other numbers are inactive results.

Results for O=C(CCS(=O)(=O)c1ccccc1)Nc1nc2c(s1)COc1ccccc1-2 ?
HUVEC prolif 384: 58; Jurkat viability: -6; MT1-MMP txn act: 1.1; H69AR inhibit: 2.0*; Fibroblast inh: 50*

Results for Cn1c(SCC(=O)OC2CCCCC2)nnc1-c1ccco1 ?
HUVEC prolif 384: 92; MT1-MMP txn act: 1.4; H69AR inhibit: 101; Fibroblast inh: 99; Pyk2 oligo antag: 0.58

Results for O=C(N/N=C\c1ccc(F)cc1)c1csnn1 ?
Pyk2 oligo antag: 0.26

Results for Cc1ccc2[nH]c(-c3ccccc3)cc(=O)c2c1 ?
HUVEC prolif 384: 47; Jurkat viability: 98*; MT1-MMP txn act: 0.4; H69AR inhibit: 33*; Fibroblast inh: 61

What do the screens show for `C=CCn1c(CNC(=O)c2ccco2)nnc1SCC(=O)N1c2ccccc2Sc2ccccc21`?
HUVEC prolif 384: 97; MT1-MMP txn act: 1.2; H69AR inhibit: 34*; Fibroblast inh: 95; Pyk2 oligo antag: -1.6

How did CCCCN1C(=O)NC(c2ccc(OC)cc2)C(C(=O)OCc2ccccc2)=C1C (centres undefined) do in these assays?
MT1-MMP txn act: 1.2

Results for COc1ccc(-c2[nH]ncc2-c2cnc(C)s2)c(O)c1 ?
HUVEC prolif 384: 86; Jurkat viability: 9; MT1-MMP txn act: 1.2; H69AR inhibit: 101; Fibroblast inh: 96; Pyk2 oligo antag: 0.99

Results for CCC(C)OC(=O)c1[nH]c2c(c1C)C(=O)CC(c1ccc(N(C)C)cc1)C2 (centres undefined) ?
HUVEC prolif 384: 75; Jurkat viability: 2; MT1-MMP txn act: 1.3; H69AR inhibit: 76; Fibroblast inh: 101

What do the screens show for `Cc1ccc2c(c1)nnn2C1CCN(S(=O)(=O)c2ccc(C(=O)N(C)C3CCCCC3)cc2)CC1`?
HUVEC prolif 384: 75; Jurkat viability: -2; MT1-MMP txn act: 1.1; H69AR inhibit: 32*; Fibroblast inh: 103; Pyk2 oligo antag: 0.95

What do the screens show for `COC(=O)c1ccc(NC(=O)CSc2nccn2CCc2ccccc2)cc1`?
HUVEC prolif 384: 95; H69AR inhibit: 89; Fibroblast inh: 98; Pyk2 oligo antag: -0.73

Results for Cc1cccc(OCc2nnc(SCC(=O)Nc3ccc(C)c(Cl)c3)o2)c1 ?
Jurkat viability: -10; MT1-MMP txn act: 1; Pyk2 oligo antag: 0.59

How did COC(=O)[C@H](Cc1ccccc1)NC(=O)[C@]1(C)C[C@H]1[C@H](NC(=O)OCc1ccccc1)c1ccccc1 do in these assays?
MT1-MMP txn act: 1.1

How did Cc1ccc(NC(=O)c2c(Cl)n(C)c3ccccc23)cc1 do in these assays?
Pyk2 oligo antag: 0.61

How did CC1(C)CC(=O)C2=C(C1)OC(/N=C/N1CCOCC1)=C(C#N)C2c1ccccc1 (centres undefined) do in these assays?
HUVEC prolif 384: 91; Jurkat viability: 7; MT1-MMP txn act: 1.1; H69AR inhibit: 56; Fibroblast inh: 93; Pyk2 oligo antag: 0.18

How did COc1ccc(-c2nnc(SCC(=O)Nc3ncc(C)s3)n2-c2ccccc2)cc1OC do in these assays?
HUVEC prolif 384: 58; Jurkat viability: 50*; MT1-MMP txn act: 1.2; H69AR inhibit: 17*; Fibroblast inh: 82; Pyk2 oligo antag: -0.66

What do the screens show for `Clc1ccc(-c2ccc(-c3nn4c(-c5ccco5)nnc4s3)o2)cc1`?
HUVEC prolif 384: 83; Jurkat viability: -1; MT1-MMP txn act: 0.9; H69AR inhibit: 26*; Fibroblast inh: 89; Pyk2 oligo antag: 0.9

How did CCOC(=O)c1sc(SCC(=O)Nc2ccc(N(C)C)cc2)nc1N do in these assays?
HUVEC prolif 384: 81; Jurkat viability: -3; MT1-MMP txn act: 1; H69AR inhibit: 58; Fibroblast inh: 36*; Pyk2 oligo antag: -0.62

Results for CC(C)CCN1C(=O)c2ccccc2C1C(=O)NCc1cccnc1 (centres undefined) ?
HUVEC prolif 384: 105; MT1-MMP txn act: 1.1; H69AR inhibit: 89; Fibroblast inh: 102; Pyk2 oligo antag: 0.71

Results for CCOC(=O)c1cnn2c(C(F)(F)F)cc(-c3ccccc3)nc12 ?
HUVEC prolif 384: 97; Jurkat viability: 4; MT1-MMP txn act: 1; H69AR inhibit: 67; Fibroblast inh: 96; Pyk2 oligo antag: 0.27

What do the screens show for `C=CCn1c(SCc2c(C)noc2C)nc2sc3c(c2c1=O)CCCCC3`?
HUVEC prolif 384: 36; Jurkat viability: 6; MT1-MMP txn act: 1.2; H69AR inhibit: 55; Fibroblast inh: 70; Pyk2 oligo antag: -1.2

Results for Cc1ccc(Cn2c(NS(=O)(=O)c3ccccc3)nc3ccccc32)cc1 ?
Pyk2 oligo antag: -1.4

What do the screens show for `Cc1ccc(CSc2nc3ccccc3c(=O)n2CCCC(=O)NCc2ccco2)cc1`?
HUVEC prolif 384: 58; MT1-MMP txn act: 1; H69AR inhibit: 29*; Fibroblast inh: 83; Pyk2 oligo antag: -1.1

Results for CC(C)OC(=O)c1ccc(NC(=O)c2ccco2)cc1 ?
HUVEC prolif 384: 104; H69AR inhibit: 93; Fibroblast inh: 101; Pyk2 oligo antag: -0.57

Results for O=C(NCc1ccco1)c1ccc(Cn2c(=O)c3ccccc3n(Cc3cccc(F)c3)c2=O)cc1 ?
HUVEC prolif 384: 49; MT1-MMP txn act: 1.1; H69AR inhibit: 7.7*; Fibroblast inh: 66; Pyk2 oligo antag: -0.78

Results for Cc1cc(C(=O)Nc2sc3c(c2C#N)CCC(C)C3)cs1 (centres undefined) ?
HUVEC prolif 384: 103; Jurkat viability: 4; MT1-MMP txn act: 1.2; H69AR inhibit: 19*; Fibroblast inh: 110; Pyk2 oligo antag: 0.82

Results for Cc1ccc(NC(=O)Cn2cnc3sc(C(=O)NCc4ccco4)c(C)c3c2=O)cc1Cl ?
HUVEC prolif 384: 74; MT1-MMP txn act: 1.1; H69AR inhibit: 88; Fibroblast inh: 96; Pyk2 oligo antag: -3.3*

Results for CSC1=C(C#N)C(c2ccc(Cl)cc2)C2=C(CC(C)(C)CC2=O)N1 (centres undefined) ?
HUVEC prolif 384: 83; Jurkat viability: 36*; MT1-MMP txn act: 1.1; H69AR inhibit: 46; Fibroblast inh: 88; Pyk2 oligo antag: -3.1*

How did CCOC(=O)C1=C(C)N(CCCCCC(=O)O)C(=O)NC1c1ccccc1OS(=O)(=O)c1ccccc1[N+](=O)[O-] (centres undefined) do in these assays?
MT1-MMP txn act: 1.3

What do the screens show for `COc1ccc(/C=N/n2cnnc2SCCO)cc1OC`?
Jurkat viability: 7; MT1-MMP txn act: 1.1; Pyk2 oligo antag: 0.75

Results for Nc1nnnn1/N=C/c1cc(Cl)cc(Cl)c1OCc1ccc(Cl)cc1Cl ?
HUVEC prolif 384: 89; MT1-MMP txn act: 1.3; H69AR inhibit: 22*; Fibroblast inh: 91; Pyk2 oligo antag: -0.03

What do the screens show for `O=C(CSC1=NCCN1)NC1CCCCCC1`?
HUVEC prolif 384: 66; MT1-MMP txn act: 1.3; H69AR inhibit: 89; Fibroblast inh: 91; Pyk2 oligo antag: -0.68

Results for COc1cccc(/C=C/C(=O)c2ccc[nH]2)c1 ?
HUVEC prolif 384: 76; MT1-MMP txn act: 1.9; H69AR inhibit: 19*; Fibroblast inh: 77; Pyk2 oligo antag: -0.28

Screening data deposited in PubChem BioAssay by several laboratories.
